Paper PMC2213596 (The Journal of Cell Biology, 2008)

Legend:
[1] = system: Mcl-1 in primary thymocytes; test: Mcl-1 levels by Western blotting after ionomycin; type: cell-based, mouse; conditions: with 50 μM qVD-OPH
In short: (§1)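 Cells were cultured with 50 μM qVD-OPH to block caspase cleavage of Mcl-1. For 2, MCF-7 cells were given 1.5 μM thapsigargin for up to 48 h. For 1, primary bim+/+ mouse thymocytes were given 1 μg/ml ionomycin. Cells were lysed in 1% (vol/vol) Triton X-100 buffer. Western blots were probed with rat monoclonal anti-Mcl-1 (19C4-15) and anti-Bim, then reprobed for HSP70 as loading control.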

[2] = system: primary thymocytes; test: ionomycin-induced killing, cell viability; type: cell-based, mouse; conditions: 1 μg/ml ionomycin
In short: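 Thymocytes came from bim+/+ or bim−/− mice. They were treated with 1 μg/ml ionomycin for 0–24 h. Viability was scored by flow cytometry as propidium iodide-excluding cells. Values are means ± SD of three experiments.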

[3] = system: cytochrome c release from MEF mitochondria; test: in vitro cytochrome c release assay; type: cell-based, mouse; conditions: 5 μM ABT-737, 30°C, 1 h
[4] = system: MEFs; test: short-term killing assay with ABT-737; type: cell-based, mouse
In short: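 Constructs in pMIG (MSCV-IRES-GFP) were packaged in transiently transfected ecotropic Phoenix cells. Filtered supernatants were spin-inoculated onto FDC-P1 cells or SV40 large T-immortalized MEFs. ABT-737 was added immediately after spin inoculation. Viability was the fraction of GFP+ cells excluding 5 μg/ml PI, read by flow cytometry 30 h or at indicated times after transduction. MEF dose-response used stably infected lines given 0–10 μM ABT-737 for 24 h.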

[5] = system: Mcl-1 in MCF-7 cells; test: Mcl-1 levels by Western blotting after thapsigargin; type: cell-based; conditions: up to 48 h, with 50 μM qVD-OPH
In short: as §1

[6] = system: MCF-7 cells; test: thapsigargin-induced apoptosis, cell viability; type: cell-based; conditions: 1.5 μM thapsigargin, 0–48 h
In short: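 Wild-type MCF-7 cells and a subclone stably expressing Bim shRNA were treated with 1.5 μM thapsigargin for 0–48 h. Survival was measured by flow cytometry as propidium iodide exclusion. Values are means ± SD of three experiments.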

[7] = system: MEFs; test: long-term tolerance assay; type: cell-based, mouse; conditions: wild-type MEFs; retroviral expression linked to GFP through IRES; ∼40 d
In short: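 SV40-immortalized MEF lines stably expressing BH3-only constructs from pMIG (GFP via IRES) were grown without selection. They were harvested every 3 or 4 d over 38 d. At each time point, flow cytometry measured the proportion of GFP+ cells that excluded propidium iodide.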

What does the source list for `C[C@H](CCC(=O)O)C[C@H](C)C[C@H](C)C(=O)/C=C(\O)[C@H](C)C[C@H](C)C/C=C/[C@@H](C)[C@@H](O)[C@@H](C)[C@@H](O)C[C@@H]1CC[C@@](C)([C@H]2CC[C@@](C)([C@@H](C)O)O2)O1` [ionomycin]?
Mcl-1 levels after treatment [1]: did not significantly change; killing of Bim-deficient thymocytes ([2]; 0–24 h): attenuates; death of wild-type thymocytes ([2]; 0–24 h, three experiments): significant death

Which “effect on killing induced by ionomycin” value ([2]; 50 μM qVD-OPH, thymocytes) does the source give for `CC(C)[C@H](NC(=O)c1ccc2ccccc2n1)C(=O)N[C@@H](CC(=O)O)C(=O)COc1c(F)cccc1F` [qVD-OPH] here?
The value was “significantly reduced the killing”.

For `CN(C)CC[C@H](CSc1ccccc1)Nc1ccc(S(=O)(=O)NC(=O)c2ccc(N3CCN(Cc4ccccc4-c4ccc(Cl)cc4)CC3)cc2)cc1[N+](=O)[O-]` [ABT-737], which cytochrome c release ([3]; mitochondria from BimS2A-expressing cells) is on record?
The cytochrome c release was “significant release”.

And the cytochrome c release ([3]; mitochondria from BimS4E-expressing cells)?
Its cytochrome c release is “No cytochrome c release”.

What about the “time to maximal cell death” value ([4]; 1 μM ABT-737, MEFs expressing BimS2A, Noxa or BimSNoxaBH3) of the same molecule?
Its value is 4 to 6 h.

What about the “killing of MEFs lacking Bim and Bid” value ([4]; ABT-737 with BimS2A expression) of the same molecule?
The value was “able to synergize and kill”.

And the “killing of bax−/− and bak−/− MEFs” value ([4]; BimS2A/ABT-737 combination)?
The value was “able to kill”.

And the “viability of MEFs expressing Mcl-1–selective BH3-only proteins” value ([4]; MEFs expressing BimS2A, BimSNoxaBH3 or Noxa, 24 h, 0–10 μM ABT-737)?
Its value is “efficiently kill cells”.

How did the “Mcl-1 levels over levels in untreated cells” value [5] turn out when `C/C=C(/C)C(=O)O[C@H]1C(C)=C2[C@H]([C@@H]1OC(=O)CCCCCCC)[C@@](C)(OC(C)=O)C[C@H](OC(=O)CCC)[C@@]1(O)[C@H]2OC(=O)[C@@]1(C)O` [thapsigargin] was run?
The value was “up to twofold”.

And the “cell death of MCF-7 cells expressing Bim shRNA” value [6]?
Its value is “relatively insensitive”.

What about the “cell death of wild-type MCF-7 cells” value ([6]; three experiments) of the same molecule?
The value was “Significant cell death”.

B1: BimS2A: full-length BimS containing the L62A/F69A mutations, retrovirally expressed (protein)
chain: MAKQPSDVSSECDREGRQLQPAERPPQLRPGAPTSLQTEPQASMRQAEPADMRPEIWIAQEARRIGDEANAYYARRVFLNNYQAAEDHPRMVILRLLRYIVRLVWRMH
modifications: left off: HA, end not stated, kept
With B1 as the molecule, how does the “viable cells that remained GFP+ve” value [7] read?
The value was “progressive loss”.

B2: Noxa: BH3-only protein preferentially binding Mcl-1, retrovirally expressed (protein, UniProt Q9JM54 1-103, looked up)
Phorbol-12-myristate-13-acetat …: MPGRKARRNAPVNPTRAELPPEFAAQLRKIGDKVYCTWSAPDITVVLAQMPGKSQKSRMRSPSPTRVPADLKDECAQLRRIGDKVNLRQKLLNLISKLFNLVT
With B2 as the molecule, how does the “viable cells that remained GFP+ve” value [7] read?
Its value is “progressive loss”.

B3: Bad: BH3-only protein targeting Bcl-xL, Bcl-w and Bcl-2, retrovirally expressed (protein, UniProt Q61337 1-204, looked up)
Bcl2-associated agonist of …: MGTPKQPSLAPAHALGLRKSDPGIRSLGSDAGGRRWRPAAQSMFQIPEFEPSEQEDASATDRGLGPSLTEDQPGPYLAPGLLGSNIHQQGRAATNSHHGGAGAMETRSRHSSYPAGTEEDEGMEEELSPFRGRSRSAPPNLWAAQRYGRELRRMSDEFEGSFKGLPRPKSAGTATQMRQSAGWTRIIQSWWDRNLGKGGSTPSQ
For B3, which “viable cells that remained GFP+ve” value [7] is on record?
Its value is > 80%.
